B1: GCS: GlcCer synthase, full‐length, expressed in cells (protein)
chain: MALLDLALEGMAVFGFVLFLVLWLMHFMAIIYTRLHLNKKATDKQPYSKLPGVSLLKPLKGVDPNLINNLETFFELDYPKYEVLLCVQDHDDPAIDVCKKLLGKYPNVDARLFIGGKKVGINPKINNLMPGYEVAKYDLIWICDSGIRVIPDTLTDMVNQMTEKVGLVHGLPYVADRQGFAATLEQVYFGTSHPRYYISANVTGFKCVTGMSCLMRKDVLDQAGGLIAFAQYIAEDYFMAKAIADRGWRFAMSTQVAMQNSGSYSISQFQSRMIRWTKLRINMLPATIICEPISECFVASLIIGWAAHHVFRWDIMVFFMCHCLAWFIFDYIQLRGVQGGTLCFSKLDYAVAWFIRESMTIYIFLSALWDPTISWRTGRYRLRCGGTAEEILDV
modifications: left off: HA (9aa), internal (between the two Gly residues of DPTISWRTGRYRLRCGGTAEEILDV), kept
B2: LCS: LacCer synthase, expressed in cells (protein)
chain: MRARRGLLRLPRRSLLAALFFFSLSSSLLYFVYVAPGIVNTYLFMMQAQGILIRDNVRTIGAQVYEQVLRSAYAKRNSSVNDSDYPLDLNHSETFLQTTTFLPEDFTYFANHTCPERLPSMKGPIDINMSEIGMDYIHELFSKDPTIKLGGHWKPSDCMPRWKVAILIPFRNRHEHLPVLFRHLLPMLQRQRLQFAFYVVEQVGTQPFNRAMLFNVGFQEAMKDLDWDCLIFHDVDHIPESDRNYYGCGQMPRHFATKLDKYMYLLPYTEFFGGVSGLTVEQFRKINGFPNAFWGWGGEDDDLWNRVQNAGYSVSRPEGDTGKYKSIPHHHRGEVQFLGRYALLRKSKERQGLDGLNNLNYFANITYDALYKNITVNLTPELAQVNEY
modifications: left off: HA, end not stated, kept
B3: GM3S: GM3 synthase, expressed in cells (protein)
chain: MRTKAAGCAERRPLQPRTEAAAAPAGRAMPSEYTYVKLRSDCSRPSLQWYTRAQSKMRRPSLLLKDILKCTLLVFGVWILYILKLNYTTEECDMKKMHYVDPDHVKRAQKYAQQVLQKECRPKFAKTSMALLFEHRYSVDLLPFVQKAPKDSEAESKYDPPFGFRKFSSKVQTLLELLPEHDLPEHLKAKTCRRCVVIGSGGILHGLELGHTLNQFDVVIRLNSAPVEGYSEHVGNKTTIRMTYPEGAPLSDLEYYSNDLFVAVLFKSVDFNWLQAMVKKETLPFWVRLFFWKQVAEKIPLQPKHFRILNPVIIKETAFDILQYSEPQSRFWGRDKNVPTIGVIAVVLATHLCDEVSLAGFGYDLNQPRTPLHYFDSQCMAAMNFQTMHNVTTETKFLLKLVKEGVVKDLSGGIDREF
modifications: left off: HA, end not stated, kept
B4: Gb3S: Gb3 synthase, expressed in cells (protein)
chain: MSKPPDLLLRLLRGAPRQRVCTLFIIGFKFTFFVSIMIYWHVVGEPKEKGQLYNLPAEIPCPTLTPPTPPSHGPTPGNIFFLETSDRTNPNFLFMCSVESAARTHPESHVLVLMKGLPGGNASLPRHLGISLLSCFPNVQMLPLDLRELFRDTPLADWYAAVQGRWEPYLLPVLSDASRIALMWKFGGIYLDTDFIVLKNLRNLTNVLGTQSRYVLNGAFLAFERRHEFMALCMRDFVDHYNGWIWGHQGPQLLTRVFKKWCSIRSLAESRACRGVTTLPPEAFYPIPWQDWKKYFEDINPEELPRLLSATYAVHVWNKKSQGTRFEATSRALLAQLHARYCPTTHEAMKMYL
modifications: left off: HA, end not stated, kept
B5: GCS‐Δ3C (protein)
chain: MALLDLALEGMAVFGFVLFLVLWLMHFMAIIYTRLHLNKKATDKQPYSKLPGVSLLKPLKGVDPNLINNLETFFELDYPKYEVLLCVQDHDDPAIDVCKKLLGKYPNVDARLFIGGKKVGINPKINNLMPGYEVAKYDLIWICDSGIRVIPDTLTDMVNQMTEKVGLVHGLPYVADRQGFAATLEQVYFGTSHPRYYISANVTGFKCVTGMSCLMRKDVLDQAGGLIAFAQYIAEDYFMAKAIADRGWRFAMSTQVAMQNSGSYSISQFQSRMIRWTKLRINMLPATIICEPISECFVASLIIGWAAHHVFRWDIMVFFMCHCLAWFIFDYIQLRGVQGGTLCFSKLDYAVAWFIRESMTIYIFLSALWDPTISWRTGRYRLRCGGTAEEI
modifications: left off: HA (9aa), internal (between the two Gly residues of DPTISWRTGRYRLRCGGTAEEI), kept
B6: GCS‐HAC: GCS with a HA‐tag at the C‐terminus (protein, UniProt Q16739 1-394, looked up)
Ceramide glucosyltransferase: B1 chain
modifications: C-terminal HA tag
B7: GCS‐HAN: GCS with a HA‐tag in the N‐terminal tail (protein, UniProt Q16739 1-394, looked up)
Ceramide glucosyltransferase: B1 chain
modifications: HA tag in N-terminal tail

Experiments:
[1] = target: GRASP domain of GRASP55 (recombinant protein used for ITC); experiment: ITC
HeLa cells [2] = experiment: Localization of SL biosynthetic enzymes after Brefeldin A, immunofluorescence; assay type: cell-based, human; settings: BFA 5 μg/ml, 30 min; SMS1 also in punctate structures
HeLa cells [3] = experiment: [3H]-sphingosine pulse-chase assay after expression of GCS constructs; assay type: cell-based, human; settings: 8 h chase, two independent experiments; for increase in GSL production: transfected construct 16 h
How it was run: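 HeLa cells were transfected with GCS constructs for 16 h, with non-transfected cells run alongside. Cells were pulse-labelled for 2 h with [3H]-sphingosine (final 0.1 μCi/ml) in serum-free DMEM with 1% fatty-acid-free BSA, then chased 8 h in complete medium with or without BFA (5 μg/ml). Lipids were extracted and resolved by HPTLC (chloroform/methanol/water 65:25:4). Total GSL radioactivity is given as fold change versus control, mean ± SD of two experiments, with Student's t-test.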

GRASP55‐GFP = experiment: Co-immunoprecipitation of HA-tagged enzymes with GRASP55-GFP in HeLa cells; assay type: binding, human; settings: anti-GFP IP, anti-HA blot
How it was run: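 HeLa cells were co-transfected with HA-tagged GCS, LCS, GM3S or Gb3S plus GRASP55-GFP. Cells were lysed and immunoprecipitated with anti-GFP antibody or control IgG. Interaction was read by Western blotting with anti-HA antibody.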

endogenous GRASP55 = assay type: binding, human; settings: HA-tagged enzymes, WI-26 fibroblasts, anti-HA IP

Molecule	co-immunoprecipitation with GRASP55-GFP (in words) (GRASP55‐GFP)	co-immunoprecipitation with endogenous GRASP55 (in words) (endogenous GRASP55)	also measured
GCS C-terminal cytosolic tail peptide (biotinylated, WT)			Kd [1]: 2000 nM
C[C@H]1CCC/C=C/[C@@H]2C[C@H](O)C[C@H]2[C@H](O)/C=C/C(=O)O1 [Brefeldin A, reference compound]			localization of SL biosynthetic enzymes (in words) (HeLa cells [2]): translocation of the enzymes back into the ER; effect on differences in GSL production between GCS constructs (in words) (HeLa cells [3]; BFA 5 μg/ml): neutralized these differences
B1	co‐immunoprecipitated with GRASP55‐GFP	interaction of GCS and LCS with endogenous GRASP55 was also observed	
B2	co‐immunoprecipitated with GRASP55‐GFP	interaction of GCS and LCS with endogenous GRASP55 was also observed	
B3	do not interact		
B4	do not interact		
B5		impaired the interaction	
B6			increase in GSL production (HeLa cells [3]): 2.3 fold
B7			increase in GSL production (HeLa cells [3]): 2.6 fold

Source: publication PMC8521277 (The EMBO Journal, 2021)
